Reference: ChEMBL document CHEMBL2390925, “Further studies on 2-arylacetamide pyridazin-3(2H)-ones: design, synthesis and evaluation of 4,6-disubstituted analogs as formyl peptide receptors (FPRs) agonists” (Eur J Med Chem, 2013)

Key:
[1] = target: T1, N-formyl peptide receptor 2 (Homo sapiens) (UniProt P25090); assay: Agonist activity at FPR2 (unknown origin) transfected in human HL60 cells assessed as induction of Ca2+ mobilization relative to WKYMVm; assay type: functional, cell-based; conditions: HL-60
T1 sequence (whole entry): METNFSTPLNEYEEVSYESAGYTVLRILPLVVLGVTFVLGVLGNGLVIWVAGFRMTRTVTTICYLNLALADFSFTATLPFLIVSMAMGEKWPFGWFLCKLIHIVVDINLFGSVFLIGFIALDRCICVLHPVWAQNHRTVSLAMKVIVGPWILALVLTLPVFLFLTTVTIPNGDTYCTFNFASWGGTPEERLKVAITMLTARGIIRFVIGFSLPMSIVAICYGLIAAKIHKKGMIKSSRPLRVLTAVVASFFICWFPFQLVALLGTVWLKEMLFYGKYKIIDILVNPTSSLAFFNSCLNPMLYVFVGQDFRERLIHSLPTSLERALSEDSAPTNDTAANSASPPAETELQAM
Outline: (§1)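 Same Fluo-4 Ca2+ flux in transfected HL-60 cells. The peak fluorescence change over baseline was normalized to 5 nM fMLF for FPR1 cells and to 5 nM WKYMVm for FPR2 and FPR3 cells, each taken as 100%. Efficacy was read from 5–6 point dose-response curves.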

[2] = target: T2, N-formyl peptide receptor 3 (Homo sapiens, UniProt P25089); assay: Agonist activity at FPR3 (unknown origin) transfected in human HL60 cells assessed as induction of Ca2+ mobilization; assay type: cell-based, HL-60
T2 sequence (P25089 whole entry): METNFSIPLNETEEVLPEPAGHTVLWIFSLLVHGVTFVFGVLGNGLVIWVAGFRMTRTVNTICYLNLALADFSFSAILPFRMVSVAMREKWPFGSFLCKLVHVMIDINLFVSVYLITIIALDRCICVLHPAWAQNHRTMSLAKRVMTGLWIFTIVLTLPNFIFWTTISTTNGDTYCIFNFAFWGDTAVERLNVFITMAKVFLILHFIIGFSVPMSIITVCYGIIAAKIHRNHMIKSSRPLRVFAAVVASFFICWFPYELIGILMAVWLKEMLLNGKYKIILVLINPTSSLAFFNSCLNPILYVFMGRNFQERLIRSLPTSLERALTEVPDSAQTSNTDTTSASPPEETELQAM

[3] = system: HL-60; assay: Effect on Ca2+ mobilization in human wild type HL60 cells; assay type: functional, cell-based
Outline: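 Wild-type, non-transfected HL-60 cells, grown without G418, were run in the same Fluo-4 Ca2+ flux assay. Fluorescence was monitored every 5 s for 240 s at room temperature.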

[4] = target: fMet-Leu-Phe receptor 1/2 (Homo sapiens) (UniProt P21462+P25090); assay: Agonist activity at FPR1/FPR2 in human neutrophils assessed as induction of Ca2+ mobilization relative to fMLF; assay type: functional
Outline: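 Neutrophils from healthy donors were isolated by dextran sedimentation, Histopaque 1077 gradient and hypotonic red cell lysis. […] Peak response was normalized to 5 nM fMLF as 100%. EC50 comes from 5–6 point curves, mean of three experiments with different donors.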

[5] = system: HL-60; assay: Cytotoxicity against human wild type HL60 cells at 5 to 20 uM after 60 mins by CellTitre-Glo luminescent assay; assay type: cell-based; conditions: hl-60, 1 h
Outline: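 Wild-type HL-60 cells at 3×10^4 cells/well were exposed to 5, 10 or 20 µM compound for 60 min at 37 °C in 5% CO2. Samples were equilibrated to room temperature for 30 min before the CellTiter-Glo luminescence read. Triplicate samples; the experiment was representative of two.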

[6] = target: T3, N-formyl peptide receptor 3 (Homo sapiens) (UniProt P25089); assay: Agonist activity at FPR3 (unknown origin) transfected in human HL60 cells assessed as induction of Ca2+ mobilization relative to WKYMVm; assay type: cell-based; conditions: HL-60; outline: as §1
T3 sequence (whole entry): T2 sequence (P25089 whole entry)

[7] = target: T4, fMet-Leu-Phe receptor (Homo sapiens) (UniProt P21462); assay: Agonist activity at FPR1 (unknown origin) transfected in human HL60 cells assessed as induction of Ca2+ mobilization relative to fMLF; assay type: functional, cell-based; conditions: HL-60; outline: as §1
T4 sequence (whole entry): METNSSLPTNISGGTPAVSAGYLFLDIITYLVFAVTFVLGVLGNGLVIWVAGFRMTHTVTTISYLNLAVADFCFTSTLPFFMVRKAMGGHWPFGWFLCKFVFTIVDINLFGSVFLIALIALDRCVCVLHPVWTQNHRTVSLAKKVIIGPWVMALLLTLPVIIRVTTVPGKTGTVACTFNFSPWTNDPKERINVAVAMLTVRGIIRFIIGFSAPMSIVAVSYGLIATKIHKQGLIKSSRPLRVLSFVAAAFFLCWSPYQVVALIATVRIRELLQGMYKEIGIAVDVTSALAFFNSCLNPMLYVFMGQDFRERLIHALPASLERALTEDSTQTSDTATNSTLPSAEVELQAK

[8] = target: T5, N-formyl peptide receptor 2 (Homo sapiens, UniProt P25090); assay: Agonist activity at FPR2 (unknown origin) transfected in human HL60 cells assessed as induction of Ca2+ mobilization; assay type: functional, cell-based, HL-60
T5 sequence (P25090 whole entry): T1 sequence (whole entry)

[9] = target: T6, fMet-Leu-Phe receptor (Homo sapiens, UniProt P21462); assay: Agonist activity at FPR1 (unknown origin) transfected in human HL60 cells assessed as induction of Ca2+ mobilization; assay type: functional, cell-based, HL-60
T6 sequence (P21462 whole entry): T4 sequence (whole entry)

[10] = target: T7, fMet-Leu-Phe receptor 1/2 (Homo sapiens, UniProt P21462+P25090); assay: Agonist activity at FPR1/FPR2 in human neutrophils assessed as induction of Ca2+ mobilization; assay type: functional
T7 sequence (P21462 whole entry): T4 sequence (whole entry)
T7 sequence (P25090 whole entry): T1 sequence (whole entry)

[11] = system: Neutrophil; assay: Induction of chemotaxis in human neutrophils assessed as cell migration after 60 mins by CellTitre-Glo luminescent assay; assay type: functional, cell-based; conditions: 1 h
Outline: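 Migration ran 60 min at 37 °C in 5% CO2. Migrated cells were counted by ATP luminescence against a neutrophil standard curve and expressed as % of spontaneous migration. EC50 comes from nonlinear regression of dose-response curves.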

Structure (SMILES) | Efficacy [1] | EC50 [2] | EC50 [3] | Efficacy [4] | Efficacy [6] | Efficacy [7] | EC50 [8] | EC50 [9] | EC50 [10] | EC50 [11] | Activity [5]
COc1cccc(Cc2cc(C(C)C)nn(CC(=O)Nc3ccc(Br)cc3)c2=O)c1 | 90% | 17.4 µM | > 50 µM | 110% | 30% | 135% |  |  |  |  | Non-toxic
COc1cccc(Cc2ccnn(CC(=O)Nc3ccc(Br)cc3)c2=O)c1 | 60% | 14.6 µM | > 50 µM |  | 25% | 125% |  |  |  |  | Non-toxic
COc1ccc(Nc2c(C(C)=O)c(C)nn(CC(=O)Nc3ccc(Br)cc3)c2=O)cc1 | 90% | > 50 µM | > 50 µM | 110% |  | 75% | 1.7 µM | 13.5 µM | 3.9 µM | 2.7 µM | Non-toxic
Cc1cc(Cc2ccc(C(N)=O)cc2)c(=O)n(CC(=O)Nc2ccc(Br)cc2)n1 | 80% | > 50 µM | > 50 µM |  |  | 40% | 27.2 µM | 29.3 µM |  |  | Non-toxic
CCc1cc(Cc2cccc(OC)c2)c(=O)n(CC(=O)Nc2ccc(I)cc2)n1 | 65% | > 50 µM | > 50 µM | 90% |  | 70% |  |  |  |  | Non-toxic
Cc1cc(Cc2ccccc2)c(=O)n(CC(=O)Nc2ccc3c(c2)OCO3)n1 |  | > 50 µM | > 50 µM | 75% |  | 55% | > 50 µM | 6.9 µM | 6.1 µM | 4.2 µM | Non-toxic
Cc1cc(Cc2ccsc2)c(=O)n(CC(=O)Nc2ccc(Br)cc2)n1 | 65% | > 50 µM | > 50 µM | 115% |  | 100% |  |  |  |  | Non-toxic
COc1cccc(C(=O)c2cc(C)nn(CC(=O)Nc3ccc(Br)cc3)c2=O)c1 | 110% | > 50 µM | > 50 µM | 115% |  | 140% |  |  |  |  | Non-toxic

More lines, main results first:

Efficacy [1] | EC50 [2] | EC50 [3] | Efficacy [4] | Efficacy [6] | Efficacy [7] | EC50 [8] | EC50 [9] | EC50 [10] | EC50 [11] | Structure (SMILES) | Activity [5]
20% | > 50 µM | > 50 µM |  |  | 50% | 11.6 µM | 5.5 µM |  |  | Cc1cc(Cc2ccccc2)c(=O)n(CC(=O)Nc2ccc(Br)cc2)n1 | Non-toxic
100% | > 50 µM | > 50 µM | 110% |  | 120% |  |  |  |  | COc1cccc(C(=O)Nc2cc(C)nn(CC(=O)Nc3ccc(Br)cc3)c2=O)c1 | Non-toxic
25% | > 50 µM | > 50 µM | 115% |  | 110% |  |  |  |  | COc1cccc(Cc2cc(-c3ccccc3)nn(CC(=O)Nc3ccc(Br)cc3)c2=O)c1 | Non-toxic
35% | > 50 µM | > 50 µM | 90% |  | 55% |  |  |  |  | Cc1cc(Cc2cccc(Cl)c2)c(=O)n(CC(=O)Nc2ccc(I)cc2)n1 | Non-toxic
90% | > 50 µM | > 50 µM | 120% |  | 85% |  |  |  |  | Cc1cc(Cc2cccnc2)c(=O)n(CC(=O)Nc2ccc(Br)cc2)n1 | Non-toxic
110% | > 50 µM | > 50 µM | 105% |  | 100% |  |  |  |  | COc1ccc(Nc2cc(C)nn(CC(=O)Nc3ccc(Br)cc3)c2=O)cc1 | Non-toxic
60% | 10.2 µM | > 50 µM | 80% | 25% | 140% |  |  |  |  | Cc1cc(Cc2cccs2)c(=O)n(CC(=O)Nc2ccc(Br)cc2)n1 | Non-toxic
75% | > 50 µM | > 50 µM | 125% |  | 100% |  |  |  |  | Cc1cc(Cc2ccoc2)c(=O)n(CC(=O)Nc2ccc(Br)cc2)n1 | Non-toxic
